Data published in ChEMBL document CHEMBL2311272, “Design of a new fluorescent probe: pyrrole/imidazole hairpin polyamides with pyrene conjugation at their γ-turn” (Bioorg Med Chem, 2013).
pKd: −log10 of the molar value.

Key:
[1] = Binding affinity to 5'-CCGAGTCCATACG-3' DNA (unknown origin) assessed as increase in fluorescence intensity at 200 nM by florescence assay relative to control
Outline: (§1)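 Steady-state fluorescence of 200 nM pyrene conjugates mixed with target oligonucleotide duplex in 5 mM Na phosphate buffer, pH 7.0, 1% v/v DMF. Excitation at 345 nm, emission read at 386 nm. Measured at room temperature without oxygen removal. Intensity is compared with that of the conjugate alone.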

[2] = Binding affinity to 5'-CGTATGGACTCGG-3' DNA (unknown origin) assessed as increase in fluorescence intensity at 200 nM by florescence assay relative to control; outline: as §1
[3] = Binding affinity to 5'-biotin-labeled GCTAGTC-CAGGCTTTTGCCTGGACTAGC-3' DNA (unknown origin) by surface plasmon resonance assay
Outline: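 Biacore SPR at 25 °C. Biotinylated hairpin DNA is captured on a streptavidin SA chip. Polyamides are diluted from 4 mM DMSO stocks into HBS-EP (10 mM HEPES […], 0.15 M NaCl, 3 mM EDTA, 0.005% P20) with 0.1% DMSO, which is also the running buffer. Samples are injected at 5 μL/min over 6.25 nM–4 μM. Regeneration uses running buffer or 10 mM glycine-HCl, pH 1.5. KD is obtained by model fitting.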

With CC(=O)Nc1cn(C)c(C(=O)Nc2cn(C)c(C(=O)Nc3cc(C(=O)Nc4cc(C(=O)NCC[C@@H](NC(=O)CCNC(=O)CCCc5ccc6ccc7cccc8ccc5c6c78)C(=O)Nc5cn(C)c(C(=O)Nc6cc(C(=O)Nc7cc(C(=O)Nc8cc(C(=O)NCCC(=O)NCCCN(C)C)n(C)c8)n(C)c7)n(C)c6)n5)n(C)c4)n(C)c3)n2)n1 the fold change (FC) [1] was 4, the fold change (FC) [2] was 4 and the pKd [3] was 7.76.

Compound CN(C)CCCNC(=O)CCNC(=O)c1cc(NC(=O)c2cc(NC(=O)c3cc(NC(=O)c4nc(NC(=O)CCCNC(=O)c5cc(NC(=O)c6cc(NC(=O)c7nc(NC(=O)c8nc(NC(=O)CCNC(=O)CCNC(=O)CCCc9ccc%10ccc%11cccc%12ccc9c%10c%11%12)cn8C)cn7C)cn6C)cn5C)cn4C)cn3C)cn2C)cn1C has a fold change (FC) [1] of 3, a fold change (FC) [2] of 3 and a pKd [3] of less than 5.00.

CN(C)CCCNC(=O)CCNC(=O)c1cc(NC(=O)c2cc(NC(=O)c3cc(NC(=O)c4nc(NC(=O)CCCNC(=O)c5cc(NC(=O)c6cc(NC(=O)c7nc(NC(=O)c8nc(NC(=O)CCNC(=O)CCCc9ccc%10ccc%11cccc%12ccc9c%10c%11%12)cn8C)cn7C)cn6C)cn5C)cn4C)cn3C)cn2C)cn1C showed a fold change (FC) [1] of 3, a fold change (FC) [2] of 3 and a pKd [3] of less than 5.00.

For CC(=O)Nc1cn(C)c(C(=O)Nc2cn(C)c(C(=O)Nc3cc(C(=O)Nc4cc(C(=O)NCC[C@@H](NC(=O)CCCc5ccc6ccc7cccc8ccc5c6c78)C(=O)Nc5cn(C)c(C(=O)Nc6cc(C(=O)Nc7cc(C(=O)Nc8cc(C(=O)NCCC(=O)NCCCN(C)C)n(C)c8)n(C)c7)n(C)c6)n5)n(C)c4)n(C)c3)n2)n1, the fold change (FC) [1] was 7, the fold change (FC) [2] was 7 and the pKd [3] was 5.76.
